# Measurements taken from ChEMBL document CHEMBL4017532, “Multifunctional Hybrid Compounds Derived from 2-(2,5-Dioxopyrrolidin-1-yl)-3-methoxypropanamides with Anticonvulsant and Antinociceptive Properties” (J Med Chem, 2017).
# Activity calls are given as the source filed them. No cut-off for these calls is given here.
# Assays:
# [1] = test system: Mus musculus; assay: Anticonvulsant activity in Albino Swiss CD-1 mouse assessed as protection against 6 Hz current-induced seizure at 100 mg/kg, ip pretreated up to 0.5 hrs followed by 6 Hz current induction for 3 secs relative to control; assay type: functional
# [2] = test system: Mus musculus; assay: Anticonvulsant activity in ip dosed Albino Swiss CD-1 mouse assessed as protection against maximal electroshock-induced seizures pretreated up to 2 hrs followed by 50 Hz current induction for […] measured at time to peak effect; assay type: functional; settings: Swiss CD-1, ip
# [3] = test system: Mus musculus; assay: Anticonvulsant activity in Albino Swiss CD-1 mouse assessed as protection against maximal electroshock-induced seizures by measuring time to peak effect at 100 mg/kg, ip pretreated up to 2 hrs followed by 50 Hz current induction for […]; assay type: functional
# [4] = test system: Mus musculus; assay: Anticonvulsant activity in ip dosed Albino Swiss CD-1 mouse assessed as protection against 32 mA current-induced seizure treated up to 2 hrs prior to 6-Hz current induction measured at time to peak effect; assay type: functional; settings: Swiss CD-1, ip
# [5] = test system: Mus musculus; assay: Protection index, ratio of TD50 for neurotoxicity in ip dosed Albino Swiss CD-1 mouse to ED50 for ip dosed maximal electroshock induced seizure Albino Swiss CD-1 mouse
# Procedure, shortened: (§1)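 Acute neurological toxicity after ip dosing (1% Tween 80 suspension) was assessed in the mouse chimney test. TD50 with 95% confidence limits was derived by probit analysis. Protective index is TD50 from the chimney test divided by ED50 from the MES, scPTZ or 6 Hz test.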
# [6] = Neurotoxicity in ip dosed Albino Swiss CD-1 mouse assessed as induction of motor impairment measured up to 60 secs by chimney test; assay type: toxicity, organism-based; settings: in vivo; procedure, shortened: as §1
# [7] = test system: Mus musculus; assay: Protection index, ratio of TD50 for neurotoxicity in ip dosed Albino Swiss CD-1 mouse to ED50 for ip dosed Albino Swiss CD-1 mouse model of 6 Hz-induced siezures; procedure, shortened: as §1
# [8] = test system: Mus musculus; assay: Anticonvulsant activity in Albino Swiss CD-1 mouse assessed as protection against 6 Hz current-induced seizure at 100 mg/kg, ip pretreated up to 2 hrs followed by 6 Hz current induction for 3 secs relative to control; assay type: functional
# [9] = test system: Mus musculus; assay: Analgesic activity in Albino Swiss CD-1 mouse assessed as increase in pain response latency administered at 4 mg/kg, ip treated up to 90 mins prior to tet by hot plate assay; assay type: functional, organism-based
# Procedure, shortened: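 Adult male Albino Swiss CD-1 mice (18−25 g), 6−12 per group, each used once. Drug given ip suspended in 1% aqueous Tween 80; vehicle controls received Tween 80. Mice were put back on the hot plate at 15, 30, 45, 60 and 90 min after dosing, and latency to pain reaction was recorded. Data are means ± SEM, analysed by ANOVA with post hoc tests.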
# [10] = Retention time of the compound by LC-MS method
# [11] = target: Cytochrome P450 3A4 (Homo sapiens, UniProt P08684); assay: Inhibition of human CYP3A4 assessed as reduction in luciferin-PPXE conversion to D-luciferin at 12.5 to 25 uM by luminescence assay; assay type: ADME
# Procedure, shortened: (§2)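 P450-Glo luminescence assays used recombinant human CYP3A4 or CYP2D6 with conversion of luciferin-PPXE to D-luciferin. Ketoconazole (CYP3A4) and quinidine (CYP2D6) served as reference inhibitors.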
# [12] = target: Cytochrome P450 2D6 (Homo sapiens, UniProt P10635); assay: Inhibition of human CYP2D6 assessed as reduction in luciferin-PPXE conversion to D-luciferin at 12.5 to 25 uM by luminescence assay; assay type: ADME; procedure, shortened: as §2
# [13] = test system: Mus musculus; assay: Anticonvulsant activity in Albino Swiss CD-1 mouse assessed as inhibition of pentylenetetrazole-induced seizures at 100 mg/kg, ip administered up to 2 hrs prior to PTZ induction measured after 30 mins relative to control; assay type: functional; set-up: scale not given: the % may be the effect or the level left
# [14] = test system: Mus musculus; assay: Anticonvulsant activity in Albino Swiss CD-1 mouse assessed as protection against maximal electroshock-induced seizures at 100 mg/kg, ip pretreated up to 2 hrs followed by 50 Hz current induction for […] relative to control; assay type: functional
# [15] = test system: Liver; assay: Drug level in human liver microsomes treated with 1-{1-[4-(3-Chlorophenyl)piperazin-1-yl]-3-methoxy-1-oxopropan-2-yl}pyrrolidine-2,5-dione preincubated for 5 mins followed by NADPH addition measured after 2 hrs by LC-MS method; assay type: ADME, microsome
# [16] = test system: Liver; assay: Drug level in human liver microsomes treated with 1-{1-[4-(4-Trifluoromethylphenyl)piperazin-1-yl]-3-methoxy-1-oxopropan-2-yl}pyrrolidine-2,5-dione preincubated for 5 mins followed by NADPH addition measured after 2 hrs by LC-MS method; assay type: ADME, microsome
# [17] = test system: Liver; assay: Drug level in human liver microsomes treated with 1-{1-[4-(3-Trifluoromethylphenyl)piperazin-1-yl]-3-methoxy-1-oxopropan-2-yl}pyrrolidine-2,5-dione preincubated for 5 mins followed by NADPH addition measured after 2 hrs by LC-MS method; assay type: ADME, microsome
# [18] = test system: Mus musculus; assay: Anticonvulsant activity in Albino Swiss CD-1 mouse assessed as inhibition of pentylenetetrazole-induced seizures by measuring time to peak effect at 100 mg/kg, ip administered up to 2 hrs prior to PTZ induction measured for 30 mins; assay type: functional
# Sequence of Cytochrome P450 3A4 (P08684 whole entry): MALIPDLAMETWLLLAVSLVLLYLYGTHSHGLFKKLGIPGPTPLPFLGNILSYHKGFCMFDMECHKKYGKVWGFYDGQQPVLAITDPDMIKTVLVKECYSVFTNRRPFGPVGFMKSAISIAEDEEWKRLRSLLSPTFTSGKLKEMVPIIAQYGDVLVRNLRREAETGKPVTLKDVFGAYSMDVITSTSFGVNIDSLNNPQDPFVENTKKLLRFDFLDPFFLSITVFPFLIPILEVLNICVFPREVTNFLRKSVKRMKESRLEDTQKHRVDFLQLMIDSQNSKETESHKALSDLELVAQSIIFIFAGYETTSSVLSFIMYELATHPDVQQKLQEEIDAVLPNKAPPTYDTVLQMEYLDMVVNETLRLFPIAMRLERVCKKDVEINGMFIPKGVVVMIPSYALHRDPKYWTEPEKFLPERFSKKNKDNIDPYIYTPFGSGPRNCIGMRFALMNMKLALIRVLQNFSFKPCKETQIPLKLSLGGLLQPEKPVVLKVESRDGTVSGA
# Sequence of Cytochrome P450 2D6 (P10635 whole entry): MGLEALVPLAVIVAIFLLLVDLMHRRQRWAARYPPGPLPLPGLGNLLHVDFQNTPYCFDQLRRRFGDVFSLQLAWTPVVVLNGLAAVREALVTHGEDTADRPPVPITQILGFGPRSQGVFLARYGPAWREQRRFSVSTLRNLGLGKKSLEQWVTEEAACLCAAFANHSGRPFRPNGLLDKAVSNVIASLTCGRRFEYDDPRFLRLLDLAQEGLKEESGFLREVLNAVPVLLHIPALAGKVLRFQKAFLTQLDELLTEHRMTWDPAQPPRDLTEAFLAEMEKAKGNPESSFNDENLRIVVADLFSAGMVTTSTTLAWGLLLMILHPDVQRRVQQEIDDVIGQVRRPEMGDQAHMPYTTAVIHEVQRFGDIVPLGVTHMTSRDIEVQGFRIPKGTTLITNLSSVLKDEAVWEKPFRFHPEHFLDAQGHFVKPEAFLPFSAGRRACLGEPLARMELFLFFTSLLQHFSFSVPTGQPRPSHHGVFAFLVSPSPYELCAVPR
SMILES,ED50 [2],Time [3],ED50 [4],TD50 at 1 min [6],Ratio TD50/ED50 [7],Activity [8],also measured
O=C(C(CO)N1C(=O)CCC1=O)N1CCN(c2ccc(C(F)(F)F)cc2)CC1 (stereo not given),,,,,,,Efficacy [1]: 50%
COC[C@@H](NC(C)=O)C(=O)NCc1ccccc1 [LACOSAMIDE],9.4 mg/kg,0.5 h,6.4 mg/kg,33.7 mg/kg,5.3,,Ratio TD50/ED50 [5]: 3.6
COCC(C(=O)N1CCN(c2ccc(F)cc2)CC1)N1C(=O)CCC1=O (stereo not given),,0.25 h,71.4 mg/kg,306 mg/kg,4.3,<=75%,
CN1CC[C@]23c4c5ccc(O)c4O[C@H]2[C@@H](O)C=C[C@H]3[C@H]1C5,,,,,,,Activity [9]: Active
COCC(C(=O)N1CCN(C)CC1)N1C(=O)CCC1=O (stereo not given),,0.25 h,68.2 mg/kg,> 500 mg/kg,>7.3,<=75%,
COCC(C(=O)N1CCN(c2cccc(Cl)c2Cl)CC1)N1C(=O)CCC1=O (stereo not given),,0.25 to 0.5 h,38 to 54.7 mg/kg,224 to 261 mg/kg,4.8 - 5.9,<=75%,
COCC(C(=O)N1CCN(c2cccc(C(F)(F)F)c2)CC1)N1C(=O)CCC1=O (stereo not given),,,,,,<=75%,Retention time [10]: 6.08 min; inhibition (INH) [11]: Not Active; inhibition (INH) [12]: Not Active; Activity [13]: 50%
CC[C@@H](C(N)=O)N1CCCC1=O [LEVETIRACETAM],> 500 mg/kg,1 h,,> 500 mg/kg,>33.8,,
COC[C@H](C(=O)N1CCN(c2ccc(C(F)(F)F)cc2)CC1)N1C(=O)CCC1=O,80.9 to 88.9 mg/kg,0.25 to 1 h,21.1 to 22.1 mg/kg,167 to 194 mg/kg,8 - 9.2,,Ratio TD50/ED50 [5]: 1.9 - 2.1
COCC(C(=O)N1CCN(c2ccc(Cl)cc2)CC1)N1C(=O)CCC1=O (stereo not given),,0.25 to 1 h,45.5 to 77 mg/kg,180 to 208 mg/kg,2.4 - 4.6,<=75%,
COC[C@@H](C(=O)N1CCN(c2ccc(C(F)(F)F)cc2)CC1)N1C(=O)CCC1=O,> 120 mg/kg,0.25 to 0.5 h,37.9 to 49.2 mg/kg,243 to 246 mg/kg,5 - 6.4,,
COCC(C(=O)N1CCN(c2ccc(C)cc2)CC1)N1C(=O)CCC1=O (stereo not given),,0.25 h,21.1 mg/kg,204 mg/kg,9.6,<=75%,
COCC(C(=O)N1CCN(c2cccc(OC)c2)CC1)N1C(=O)CCC1=O (stereo not given),,0.25 h,> 100 mg/kg,,,<=75%,
COCC(C(=O)N1CCN(c2cccc(Cl)c2)CC1)N1C(=O)CCC1=O (stereo not given),79.7 to 87 mg/kg,0.25 to 0.5 h,26.1 to 32.7 mg/kg,192 to 226 mg/kg,6.9 - 7.3,<=75%,Retention time [10]: 5.72 min; Activity [14]: <=75%; Ratio TD50/ED50 [5]: 2.4 - 2.6; inhibition (INH) [11]: Not Active
COCC(C(=O)N1C=CN(c2cccc(Cl)c2)CC1)N1C(=O)CCC1=O (stereo not given),,,,,,,Retention time [10]: 6.04 min; Drug metabolism [15]: Metabolite_Detected
COCC(C(=O)N1C=CN(c2ccc(C(F)(F)F)cc2)CC1)N1C(=O)CCC1=O (stereo not given),,,,,,,Retention time [10]: 6.23 min; Drug metabolism [16]: Metabolite_Detected
COCC(C(=O)N1C=CN(c2cccc(C(F)(F)F)c2)CC1)N1C(=O)CCC1=O (stereo not given),,,,,,,Retention time [10]: 6.33 min; Drug metabolism [17]: Metabolite_Detected
CCC1(C)CC(=O)NC1=O (stereo not given) [ETHOSUXIMIDE],> 500 mg/kg,0.25 h,222 mg/kg,722 mg/kg,3.2,,Time [18]: 0.25 h
O=C(C(CO)N1C(=O)CCC1=O)N1CCN(c2cccc(C(F)(F)F)c2)CC1 (stereo not given),,,,,,,Efficacy [1]: 50%
COCC(C(=O)N1CCN(c2cccc(C)c2)CC1)N1C(=O)CCC1=O (stereo not given),,0.25 h,47.7 mg/kg,213 mg/kg,4.5,<=75%,Activity [14]: <=75%
